Data as given in ChEMBL document CHEMBL1138738, “Synthesis, in vitro pharmacology, structure-activity relationships, and pharmacokinetics of 3-alkoxy-2-amino-6-fluorobicyclo[3.1.0]hexane-2,6-dicarboxylic acid derivatives as potent and selective group II metabotropic glutamate receptor antagonists” (J Med Chem, 2004).

How the values were obtained:
[1] = target: T1, Metabotropic glutamate receptor 2 (Rattus norvegicus, UniProt P31421); experiment: Binding affinity towards metabotropic glutamate receptor 2 of rat expressed in CHO cells was determined by using [3H]MGS-0008; type: cell-based
T1 sequence (P31421 whole entry): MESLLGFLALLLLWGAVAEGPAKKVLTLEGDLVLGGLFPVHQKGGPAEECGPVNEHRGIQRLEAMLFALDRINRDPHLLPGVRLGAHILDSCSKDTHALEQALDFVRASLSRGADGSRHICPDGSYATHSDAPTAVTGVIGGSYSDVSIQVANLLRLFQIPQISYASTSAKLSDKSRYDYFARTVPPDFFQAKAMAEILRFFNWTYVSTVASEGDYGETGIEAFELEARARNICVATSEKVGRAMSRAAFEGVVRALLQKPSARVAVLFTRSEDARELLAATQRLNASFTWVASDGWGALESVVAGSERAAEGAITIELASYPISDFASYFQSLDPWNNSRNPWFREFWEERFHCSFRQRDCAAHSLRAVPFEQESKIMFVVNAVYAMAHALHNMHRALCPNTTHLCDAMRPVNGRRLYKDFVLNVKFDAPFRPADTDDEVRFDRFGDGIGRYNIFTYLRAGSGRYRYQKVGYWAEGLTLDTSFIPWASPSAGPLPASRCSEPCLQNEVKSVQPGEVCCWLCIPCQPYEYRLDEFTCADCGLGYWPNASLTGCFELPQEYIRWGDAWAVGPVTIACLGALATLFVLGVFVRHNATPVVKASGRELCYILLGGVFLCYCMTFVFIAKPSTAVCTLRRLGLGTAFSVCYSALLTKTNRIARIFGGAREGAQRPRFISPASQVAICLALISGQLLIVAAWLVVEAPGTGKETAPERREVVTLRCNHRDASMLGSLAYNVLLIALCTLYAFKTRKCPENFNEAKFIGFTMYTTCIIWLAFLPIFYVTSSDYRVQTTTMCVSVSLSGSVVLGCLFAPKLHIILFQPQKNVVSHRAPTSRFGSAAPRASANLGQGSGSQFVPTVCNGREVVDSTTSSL

[2] = Half-life in rat upon oral dose of 30 mg/kg; type: ADME, organism-based; set-up: dose 30 mg/kg, route oral; conditions: in vivo
How it was run: (§1)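 Fasted rats were dosed orally at 3, 10 or 30 mg/kg. Plasma concentration-time profiles were measured by LC/ESI-MS/MS. Cmax, Tmax, elimination half-life and AUCinf were derived per dose group and reported as mean ± deviation.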

[3] = target: T2, Metabotropic glutamate receptor 1 (Rattus norvegicus, UniProt P23385); experiment: Effective concentration for agonistic activity towards metabotropic glutamate receptor 1 of rat expressed in CHO cells; type: functional, cell-based
T2 sequence (P23385 whole entry): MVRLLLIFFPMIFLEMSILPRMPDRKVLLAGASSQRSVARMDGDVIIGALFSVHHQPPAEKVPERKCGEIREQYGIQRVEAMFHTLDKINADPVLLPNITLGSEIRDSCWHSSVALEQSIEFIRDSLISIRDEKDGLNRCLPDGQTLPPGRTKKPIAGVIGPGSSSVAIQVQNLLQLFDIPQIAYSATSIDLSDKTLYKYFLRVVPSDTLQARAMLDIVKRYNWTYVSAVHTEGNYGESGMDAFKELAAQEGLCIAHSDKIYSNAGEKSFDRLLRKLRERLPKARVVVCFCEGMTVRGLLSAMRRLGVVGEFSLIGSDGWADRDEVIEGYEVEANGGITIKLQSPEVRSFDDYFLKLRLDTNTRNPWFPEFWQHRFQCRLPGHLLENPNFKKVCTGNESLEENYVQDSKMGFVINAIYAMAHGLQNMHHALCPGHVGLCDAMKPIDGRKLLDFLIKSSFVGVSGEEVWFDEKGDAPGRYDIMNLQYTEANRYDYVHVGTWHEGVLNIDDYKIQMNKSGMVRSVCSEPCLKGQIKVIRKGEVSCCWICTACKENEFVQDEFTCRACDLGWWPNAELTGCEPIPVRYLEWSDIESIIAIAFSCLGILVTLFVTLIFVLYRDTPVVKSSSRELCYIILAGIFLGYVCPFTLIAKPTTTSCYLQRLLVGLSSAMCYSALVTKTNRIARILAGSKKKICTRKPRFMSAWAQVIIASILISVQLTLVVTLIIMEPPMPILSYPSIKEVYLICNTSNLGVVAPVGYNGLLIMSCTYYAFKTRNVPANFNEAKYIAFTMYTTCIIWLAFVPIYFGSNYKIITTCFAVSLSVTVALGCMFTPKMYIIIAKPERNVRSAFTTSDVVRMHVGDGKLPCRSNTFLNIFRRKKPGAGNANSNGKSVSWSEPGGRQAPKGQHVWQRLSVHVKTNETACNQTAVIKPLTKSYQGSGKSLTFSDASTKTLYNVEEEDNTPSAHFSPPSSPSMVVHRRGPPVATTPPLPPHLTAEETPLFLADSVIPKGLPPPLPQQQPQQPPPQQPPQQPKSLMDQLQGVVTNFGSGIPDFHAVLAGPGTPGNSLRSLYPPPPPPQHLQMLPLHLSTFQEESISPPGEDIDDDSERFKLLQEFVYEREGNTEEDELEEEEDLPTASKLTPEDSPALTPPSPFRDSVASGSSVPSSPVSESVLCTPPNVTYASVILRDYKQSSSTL

[4] = target: T1, Metabotropic glutamate receptor 2; experiment: Effective concentration for agonistic activity towards metabotropic glutamate receptor 2 of rat expressed in CHO cells; type: functional, cell-based
[5] = target: T3, Metabotropic glutamate receptor 3 (Rattus norvegicus, UniProt P31422); experiment: Effective concentration for agonistic activity towards metabotropic glutamate receptor 3 of rat expressed in CHO cells; type: functional, cell-based
T3 sequence (P31422 whole entry): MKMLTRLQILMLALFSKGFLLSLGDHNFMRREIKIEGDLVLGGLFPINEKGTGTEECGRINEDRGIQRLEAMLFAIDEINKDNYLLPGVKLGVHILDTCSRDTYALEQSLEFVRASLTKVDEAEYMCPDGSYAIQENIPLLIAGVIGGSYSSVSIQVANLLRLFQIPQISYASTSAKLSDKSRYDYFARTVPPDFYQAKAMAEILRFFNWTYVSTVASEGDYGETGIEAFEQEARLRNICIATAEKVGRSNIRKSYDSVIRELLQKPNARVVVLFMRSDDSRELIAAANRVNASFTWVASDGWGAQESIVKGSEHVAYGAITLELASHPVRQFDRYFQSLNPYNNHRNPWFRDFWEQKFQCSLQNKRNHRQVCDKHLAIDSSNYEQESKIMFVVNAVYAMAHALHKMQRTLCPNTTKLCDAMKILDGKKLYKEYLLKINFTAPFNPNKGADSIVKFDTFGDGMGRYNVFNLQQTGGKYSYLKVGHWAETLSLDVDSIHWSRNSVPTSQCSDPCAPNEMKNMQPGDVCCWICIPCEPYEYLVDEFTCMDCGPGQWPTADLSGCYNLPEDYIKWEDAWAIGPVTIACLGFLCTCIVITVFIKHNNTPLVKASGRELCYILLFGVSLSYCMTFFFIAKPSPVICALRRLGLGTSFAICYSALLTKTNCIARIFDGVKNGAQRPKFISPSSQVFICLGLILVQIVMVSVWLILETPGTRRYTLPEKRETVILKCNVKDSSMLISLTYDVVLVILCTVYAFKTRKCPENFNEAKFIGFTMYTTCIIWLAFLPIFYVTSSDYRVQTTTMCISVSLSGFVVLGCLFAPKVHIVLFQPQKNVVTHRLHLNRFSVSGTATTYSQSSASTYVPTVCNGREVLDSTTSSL

[6] = target: T4, Metabotropic glutamate receptor 5 (Rattus norvegicus, UniProt P31424); experiment: Effective concentration for agonistic activity towards metabotropic glutamate receptor 5 of rat expressed in CHO cells; type: functional, cell-based
T4 sequence (P31424 whole entry): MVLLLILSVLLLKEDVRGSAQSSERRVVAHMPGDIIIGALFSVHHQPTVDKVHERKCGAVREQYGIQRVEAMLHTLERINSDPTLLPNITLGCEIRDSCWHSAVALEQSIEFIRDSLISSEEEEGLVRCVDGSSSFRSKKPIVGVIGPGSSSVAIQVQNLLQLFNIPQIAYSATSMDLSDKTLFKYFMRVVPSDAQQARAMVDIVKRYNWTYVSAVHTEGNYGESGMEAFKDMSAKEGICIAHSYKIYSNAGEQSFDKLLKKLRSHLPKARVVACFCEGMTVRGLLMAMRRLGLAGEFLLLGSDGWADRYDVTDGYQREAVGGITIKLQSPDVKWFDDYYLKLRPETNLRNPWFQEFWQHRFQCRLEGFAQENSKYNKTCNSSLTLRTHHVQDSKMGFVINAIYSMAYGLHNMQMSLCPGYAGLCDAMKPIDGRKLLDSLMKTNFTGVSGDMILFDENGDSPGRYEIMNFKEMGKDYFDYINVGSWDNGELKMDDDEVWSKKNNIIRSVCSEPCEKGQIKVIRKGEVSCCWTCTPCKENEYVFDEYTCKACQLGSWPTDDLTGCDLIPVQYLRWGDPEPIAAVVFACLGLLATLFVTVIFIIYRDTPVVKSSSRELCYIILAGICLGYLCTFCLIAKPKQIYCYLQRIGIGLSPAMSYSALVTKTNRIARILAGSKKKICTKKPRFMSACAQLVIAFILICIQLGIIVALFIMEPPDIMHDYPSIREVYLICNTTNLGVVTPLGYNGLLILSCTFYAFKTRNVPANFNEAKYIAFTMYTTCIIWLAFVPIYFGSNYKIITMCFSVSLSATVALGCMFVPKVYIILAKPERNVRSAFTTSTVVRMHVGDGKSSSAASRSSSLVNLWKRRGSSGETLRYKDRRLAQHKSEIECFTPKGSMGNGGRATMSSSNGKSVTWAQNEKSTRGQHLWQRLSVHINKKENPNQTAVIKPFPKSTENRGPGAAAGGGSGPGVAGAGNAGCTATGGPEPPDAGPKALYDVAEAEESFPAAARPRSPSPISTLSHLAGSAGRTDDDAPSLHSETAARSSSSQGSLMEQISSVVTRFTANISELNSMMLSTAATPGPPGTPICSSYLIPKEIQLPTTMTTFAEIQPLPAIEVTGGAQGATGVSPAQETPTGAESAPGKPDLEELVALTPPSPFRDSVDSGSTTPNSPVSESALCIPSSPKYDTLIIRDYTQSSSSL

[7] = target: T5, Metabotropic glutamate receptor 6 (Rattus norvegicus, UniProt P35349); experiment: Effective concentration for agonistic activity towards metabotropic glutamate receptor 6 of rat expressed in CHO cells; type: functional, cell-based
T5 sequence (P35349 whole entry): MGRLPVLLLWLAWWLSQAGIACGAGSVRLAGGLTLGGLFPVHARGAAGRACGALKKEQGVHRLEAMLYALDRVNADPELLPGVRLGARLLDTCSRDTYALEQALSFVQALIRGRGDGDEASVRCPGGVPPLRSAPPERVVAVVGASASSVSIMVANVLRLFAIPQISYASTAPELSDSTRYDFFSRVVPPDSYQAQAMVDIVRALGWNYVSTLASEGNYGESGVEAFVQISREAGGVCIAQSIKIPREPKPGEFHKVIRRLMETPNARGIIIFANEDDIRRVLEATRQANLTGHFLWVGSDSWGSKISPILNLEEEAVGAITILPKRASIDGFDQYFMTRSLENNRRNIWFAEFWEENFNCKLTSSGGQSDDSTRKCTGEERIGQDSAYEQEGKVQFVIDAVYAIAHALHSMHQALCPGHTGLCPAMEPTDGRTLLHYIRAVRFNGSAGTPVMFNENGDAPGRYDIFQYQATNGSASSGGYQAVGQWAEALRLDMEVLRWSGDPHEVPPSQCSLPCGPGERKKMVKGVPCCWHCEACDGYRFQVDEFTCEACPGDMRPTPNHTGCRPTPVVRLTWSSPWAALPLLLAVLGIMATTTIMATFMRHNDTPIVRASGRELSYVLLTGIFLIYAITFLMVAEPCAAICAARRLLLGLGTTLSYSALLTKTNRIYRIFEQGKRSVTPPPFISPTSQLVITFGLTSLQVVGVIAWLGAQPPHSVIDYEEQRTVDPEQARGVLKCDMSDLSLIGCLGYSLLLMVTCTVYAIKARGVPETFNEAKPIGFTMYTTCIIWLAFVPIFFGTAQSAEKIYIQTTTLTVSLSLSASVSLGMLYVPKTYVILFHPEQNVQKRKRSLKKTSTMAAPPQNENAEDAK

[8] = target: T2, Metabotropic glutamate receptor 1; experiment: Concentration required to inhibit metabotropic glutamate receptor 1 activity of rat expressed in CHO cells; type: cell-based
[9] = target: T3, Metabotropic glutamate receptor 3; experiment: Concentration required to inhibit metabotropic glutamate receptor 3 activity of rat expressed in CHO cells; type: cell-based
[10] = target: Metabotropic glutamate receptor 4 (Rattus norvegicus, UniProt P31423); experiment: Concentration required to inhibit metabotropic glutamate receptor 4 activity of rat expressed in CHO cells; type: cell-based
[11] = target: T4, Metabotropic glutamate receptor 5; experiment: Concentration required to inhibit metabotropic glutamate receptor 5 activity of rat expressed in CHO cells; type: cell-based
[12] = target: T5, Metabotropic glutamate receptor 6; experiment: Concentration required to inhibit metabotropic glutamate receptor 6 activity of rat expressed in CHO cells; type: cell-based
[13] = Concentration of compound in brain of rat after 1 hr of oral dose 10 mg/kg; type: ADME, organism-based; set-up: dose 10 mg/kg, route oral
How it was run: (§2)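 Rats given a single peroral dose of 10 mg/kg. Plasma and cerebrum were sampled at 1, 3, 6 and 24 h. Concentrations were measured by LC/ESI-MS/MS using an internal standard. Detection limits were 1 ng/mL in plasma and 1.5 ng/g in brain. Tmax, Cmax, terminal half-life (lambda z) and predicted AUCinf were derived from the mean time-course levels.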

[14] = Concentration of compound in brain of rat after 3h of oral dose 10 mg/kg; type: ADME, organism-based; set-up: dose 10 mg/kg, route oral; how it was run: as §2
[15] = Concentration of compound in brain of rat after 6 hr of oral dose 10 mg/kg; type: ADME, organism-based; set-up: dose 10 mg/kg, route oral; how it was run: as §2
[16] = Peak plasma concentration in rats upon oral dose of 3 mg/kg; type: ADME, organism-based; set-up: dose 3 mg/kg, route oral; conditions: rat; how it was run: as §1
[17] = Peak plasma concentration in rats upon oral dose of 10 mg/kg; type: ADME, organism-based; set-up: dose 10 mg/kg, route oral; conditions: rat; how it was run: as §1
[18] = Peak plasma concentration in rats upon oral dose of 30 mg/kg; type: ADME, organism-based; set-up: dose 30 mg/kg, route oral; conditions: rat; how it was run: as §1
[19] = Peak plasma concentration in rat brain upon oral dose of 10 mg/kg; type: ADME, organism-based; set-up: dose 10 mg/kg, route oral; how it was run: as §2
[20] = Peak plasma concentration in rat plasma upon oral dose of 10 mg/kg; type: ADME, organism-based; set-up: dose 10 mg/kg, route oral; how it was run: as §2
[21] = Half-life in rat brain upon oral dose of 10 mg/kg; type: ADME, organism-based; set-up: dose 10 mg/kg, route oral; how it was run: as §2
[22] = Half-life in rat plasma upon oral dose of 10 mg/kg; type: ADME, organism-based; set-up: dose 10 mg/kg, route oral; how it was run: as §2
[23] = Concentration of compound in brain of rat after 24 hr of oral dose 10 mg/kg; type: ADME, organism-based; set-up: dose 10 mg/kg, route oral; how it was run: as §2
[24] = Concentration of compound in plasma of rat after 1 hr of oral dose 10 mg/kg; type: ADME, organism-based; set-up: dose 10 mg/kg, route oral; how it was run: as §2
[25] = Concentration of compound in plasma of rat after 3h of oral dose 10 mg/kg; type: ADME, organism-based; set-up: dose 10 mg/kg, route oral; how it was run: as §2
[26] = Concentration of compound in plasma of rat after 6 hr of oral dose 10 mg/kg; type: ADME, organism-based; set-up: dose 10 mg/kg, route oral; how it was run: as §2
[27] = Concentration of compound in plasma of rat after 24 hr of oral dose 10 mg/kg; type: ADME, organism-based; set-up: dose 10 mg/kg, route oral; how it was run: as §2
[28] = target: T3, Metabotropic glutamate receptor 3; experiment: Binding affinity towards metabotropic glutamate receptor 3 of rat expressed in CHO cells was determined by using [3H]MGS-0008; type: cell-based
[29] = Maximum time required to achieve peak plasma concentration upon oral dose of 3 mg/kg to rats; type: ADME, organism-based; set-up: dose 3 mg/kg, route oral; conditions: rat; how it was run: as §1
[30] = Maximum time required to achieve peak plasma concentration upon oral dose of 10 mg/kg to rats; type: ADME, organism-based; set-up: dose 10 mg/kg, route oral; conditions: rat; how it was run: as §1
[31] = Maximum time required to achieve peak plasma concentration upon oral dose of 30 mg/kg to rats; type: ADME, organism-based; set-up: dose 30 mg/kg, route oral; conditions: rat; how it was run: as §1
[32] = Maximum time required to achieve peak plasma concentration in rat brain upon oral dose of 10 mg/kg; type: ADME, organism-based; set-up: dose 10 mg/kg, route oral; how it was run: as §2
[33] = Maximum time required to achieve peak plasma concentration in rat plasma upon oral dose of 10 mg/kg; type: ADME, organism-based; set-up: dose 10 mg/kg, route oral; how it was run: as §2
[34] = Half-life in rat upon oral dose of 3 mg/kg; type: ADME, organism-based; set-up: dose 3 mg/kg, route oral; conditions: in vivo; how it was run: as §1
[35] = Half-life in rat upon oral dose of 10 mg/kg; type: ADME, organism-based; set-up: dose 10 mg/kg, route oral; conditions: in vivo; how it was run: as §1
[36] = target: Metabotropic glutamate receptor 7 (Rattus norvegicus, UniProt P35400); experiment: Binding affinity towards metabotropic glutamate receptor 7 of rat expressed in CHO cells was determined by using [3H]LY341495
[37] = target: T1, Metabotropic glutamate receptor 2; experiment: Concentration required to inhibit metabotropic glutamate receptor 2 activity of rat expressed in CHO cells; type: cell-based

CC[C@@H](O[C@@H]1C[C@@H]2[C@H]([C@]1(N)C(=O)O)[C@@]2(F)C(=O)O)c1ccc(Cl)c(Cl)c1
Ki [1]: 1.61 nM

C[C@H](O[C@@H]1C[C@@H]2[C@H]([C@]1(N)C(=O)O)[C@@]2(F)C(=O)O)c1ccc(Cl)c(Cl)c1
Ki [1]: 5.81 nM

N[C@]1(C(=O)O)[C@H]2[C@@H](C[C@H]1OCc1c(Cl)cccc1Cl)[C@]2(F)C(=O)O
Ki [1]: 4.3 nM

N[C@]1(C(=O)O)[C@@H](OCc2ccc(Cl)c(Cl)c2)C[C@H]2[C@@H]1[C@]2(F)C(=O)O
Ki [1]: > 10000 nM

N[C@]1(C(=O)O)[C@H]2[C@@H](C[C@H]1OCc1ccc(Cl)c(Cl)c1)[C@]2(F)C(=O)O
half-life [2]: 2.77 h
EC50 [3]: > 100000 nM
EC50 [4]: > 100000 nM
EC50 [5]: > 100000 nM
EC50 [6]: > 100000 nM
EC50 [7]: > 100000 nM
IC50 [8]: 93300 nM
IC50 [9]: 24 nM
IC50 [10]: 1740 nM
IC50 [11]: 117000 nM
IC50 [12]: 2060 nM
concentration at 1 h [13]: 3.88 ng/mL
concentration at 3 h [14]: 8.02 ng/mL
concentration at 6 h [15]: 13.2 ng/mL
Cmax [16]: 214 ng/mL
Cmax [17]: 932 ng/mL
Cmax [18]: 2960 ng/mL
Cmax [19]: 13.2 ng/mL
Cmax [20]: 492 ng/mL
half-life [21]: 10.9 h
half-life [22]: 2.3 h
concentration at 24 h [23]: 4.22 ng/mL
concentration at 1 h [24]: 364 ng/mL
concentration at 3 h [25]: 429 ng/mL
concentration at 6 h [26]: 492 ng/mL
concentration at 24 h [27]: 2.1 ng/mL
Ki [1]: 2.38 nM
Ki [28]: 4.46 nM
Tmax [29]: 2 h
Tmax [30]: 2.7 h
Tmax [31]: 3.3 h
Tmax [32]: 6 h
Tmax [33]: 6 h
half-life [34]: 2.15 h
half-life [35]: 2.76 h
Ki [36]: 664 nM

CCC[C@H](O[C@@H]1C[C@@H]2[C@H]([C@]1(N)C(=O)O)[C@@]2(F)C(=O)O)c1ccc(Cl)c(Cl)c1
Ki [1]: 3.05 nM

N[C@]1(C(=O)O)[C@H]2[C@@H](C[C@H]1OCc1ccc(Cl)cc1)[C@]2(F)C(=O)O
half-life [2]: 3.28 h
EC50 [4]: > 100000 nM
concentration at 1 h [13]: 2.51 ng/mL
concentration at 3 h [14]: 3.66 ng/mL
concentration at 6 h [15]: 3.39 ng/mL
Cmax [16]: 76.6 ng/mL
Cmax [17]: 272 ng/mL
Cmax [18]: 651 ng/mL
Cmax [19]: 3.66 ng/mL
Cmax [20]: 225 ng/mL
half-life [22]: 2.5 h
concentration at 1 h [24]: 176 ng/mL
concentration at 3 h [25]: 225 ng/mL
concentration at 6 h [26]: 98.2 ng/mL
Ki [1]: 3.17 nM
Ki [28]: 4.77 nM
Tmax [29]: 1.3 h
Tmax [30]: 2.3 h
Tmax [31]: 2.7 h
Tmax [32]: 3 h
Tmax [33]: 3 h
half-life [34]: 1.67 h
half-life [35]: 3.75 h

N[C@]1(C(=O)O)[C@H]2[C@@H](C[C@H]1OCc1ccccc1)[C@]2(F)C(=O)O
IC50 [37]: 131 nM
Ki [1]: 7.14 nM
Ki [28]: 15.9 nM

COc1cccc(CO[C@@H]2C[C@@H]3[C@H]([C@]2(N)C(=O)O)[C@@]3(F)C(=O)O)c1
Ki [1]: 5.92 nM

CO[C@@H]1C[C@@H]2[C@H]([C@]1(N)C(=O)O)[C@@]2(F)C(=O)O
Ki [1]: 39.2 nM
Ki [28]: 88.1 nM

CC[C@H](O[C@@H]1C[C@@H]2[C@H]([C@]1(N)C(=O)O)[C@@]2(F)C(=O)O)c1ccc(Cl)c(Cl)c1
Ki [1]: 3.12 nM

N[C@]1(C(=O)O)[C@H]2[C@@H](C[C@H]1OCc1ccc(F)c(F)c1)[C@]2(F)C(=O)O
half-life [2]: 3.62 h
EC50 [4]: > 100000 nM
IC50 [37]: 40.8 nM
concentration at 1 h [13]: 3.06 ng/mL
concentration at 3 h [14]: 3.11 ng/mL
concentration at 6 h [15]: 2.4 ng/mL
Cmax [16]: 82.3 ng/mL
Cmax [17]: 297 ng/mL
Cmax [18]: 635 ng/mL
Cmax [19]: 3.11 ng/mL
Cmax [20]: 213 ng/mL
half-life [21]: 19.5 h
half-life [22]: 2.8 h
concentration at 24 h [23]: 1.39 ng/mL
concentration at 1 h [24]: 213 ng/mL
concentration at 3 h [25]: 179 ng/mL
concentration at 6 h [26]: 41.1 ng/mL
concentration at 24 h [27]: 0.8 ng/mL
Ki [1]: 2.27 nM
Ki [28]: 3 nM
Tmax [29]: 1.3 h
Tmax [30]: 1.7 h
Tmax [31]: 1.2 h
Tmax [32]: 3 h
Tmax [33]: 1 h
half-life [34]: 3.47 h
half-life [35]: 1.78 h

N[C@@]1(C(=O)O)[C@H](O)C[C@@H]2[C@H]1[C@@]2(F)C(=O)O
EC50 [4]: > 100000 nM
Ki [1]: 32.9 nM
Ki [28]: 67.1 nM

N[C@]1(C(=O)O)[C@H]2[C@@H](C[C@H]1OCc1ccc(Cl)c(F)c1)[C@]2(F)C(=O)O
Ki [1]: 4.02 nM

N[C@]1(C(=O)O)[C@H]2[C@@H](C[C@H]1OCc1ccc3ccccc3c1)[C@]2(F)C(=O)O
half-life [2]: 2.93 h
IC50 [37]: 22.7 nM
concentration at 1 h [13]: 1.42 ng/mL
concentration at 3 h [14]: 3.64 ng/mL
concentration at 6 h [15]: 8.72 ng/mL
Cmax [16]: 65.9 ng/mL
Cmax [17]: 374 ng/mL
Cmax [18]: 965 ng/mL
Cmax [19]: 8.72 ng/mL
Cmax [20]: 252 ng/mL
half-life [21]: 7.1 h
half-life [22]: 2.9 h
concentration at 24 h [23]: 0.25 ng/mL
concentration at 1 h [24]: 121 ng/mL
concentration at 3 h [25]: 252 ng/mL
concentration at 6 h [26]: 210 ng/mL
concentration at 24 h [27]: 2.2 ng/mL
Ki [28]: 5.43 nM
Tmax [29]: 4 h
Tmax [30]: 2.7 h
Tmax [31]: 2.7 h
Tmax [32]: 6 h
Tmax [33]: 3 h
half-life [34]: 3.66 h
half-life [35]: 2.74 h
